A short description of data set [1]: Metabolic stability in rat liver microsomes assessed as half life preincubated for 15 mins followed by NADPH addition and measured after 1 to 2 hrs by LC-MS/MS analysis. In kind it is ADME, Microsome. As to conditions: time 75-135 min; for half-life: liver microsomes. Put shortly:
(§1)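 Microsomal stability assessed in mouse, human, rat or dog liver microsomes with NADPH cofactor. Half-life and percent parent remaining at 60 and 120 min reported. Mean of at least two independent experiments, each in two technical replicates.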

The nature of data set [2]: Metabolic stability in human liver microsomes assessed as parent compound remaining preincubated for 15 mins followed by NADPH addition and measured after 1 hr by LC-MS/MS analysis. In kind it is ADME, Microsome. As to conditions: time 75 min, read-out: Stability. Put shortly: as §1
Background: Liver microsomes are a subcellular fraction often used to study metabolism.

A short description of data set [3]: Metabolic stability in mouse liver microsomes assessed as parent compound remaining preincubated for 15 mins followed by NADPH addition and measured after 2 hrs by LC-MS/MS analysis. It counts as ADME, Microsome. As to conditions: time 135 min, read-out: Stability. The method, boiled down:
as §1

Data set [4] relates to BT-474. Description: Cytotoxicity against human BT-474 cells. In kind it is functional. Put shortly:
(§2)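 BT-474 breast cancer cells and nontumorigenic HMECs treated 48 h with concentrations up to 30 μM. CC50 derived from concentration–response viability plots. Values >30 μM assigned when viability fell by less than 50% of vehicle at 30 μM. Mean ± SEM, n ≥ 3.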

Data set [5] is described as follows: (§3) Cytotoxicity against HMECs. In kind it is toxicity, cell-based, HMEC. As to conditions: human, HMEC cells. Put shortly: as §2
Data set [6] can be described thus: Metabolic stability in rat liver microsomes assessed as parent compound remaining preincubated for 15 mins followed by NADPH addition and measured after 1 to 2 hrs by LC-MS/MS analysis. In kind it is ADME, Microsome. As to conditions: time 75-135 min. The method, boiled down:
as §1

A short description of data set [7]: Metabolic stability in mouse liver microsomes assessed as half life preincubated for 15 mins followed by NADPH addition and measured after 1 to 2 hrs by LC-MS/MS analysis. In kind it is ADME, Microsome. As to conditions: time 75-135 min; for t1/2: microsomes. Put shortly:
as §1

A short description of data set [8]: Aqueous kinetic solubility of the compound in PBS at pH 7.4 at 250 uM incubated for 24 hrs by UPLC/MS analysis. It counts as physicochemical. As to conditions: read-out: Kinetic_solubility. Put shortly:
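Kinetic solubility measured in phosphate-buffered saline, pH 7.4. Mean of at least two independent experiments, each run in two technical replicates.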

Data set [9] is described as follows: Metabolic stability in mouse liver microsomes assessed as half life preincubated for 15 mins followed by UDPGA addition and measured after 2 hrs by LC-MS/MS analysis. It counts as ADME, Microsome. As to conditions: time 135 min. The method, boiled down: (§4)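 Mouse and human liver microsomes incubated with UDPGA cofactor. Half-life and percent parent remaining at 120 min reported. Mean of at least two independent experiments, each in two technical replicates.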

Data set [10] is described as follows: Metabolic stability in dog liver microsomes assessed as half life preincubated for 15 mins followed by NADPH addition and measured after 1 to 2 hrs by LC-MS/MS analysis. As to conditions: time 75-135 min; for t1/2: microsomes. It counts as ADME, Canis lupus familiaris, Microsome. The method, boiled down: as §1
A short description of data set [11]: Metabolic stability in human liver microsomes assessed as half life preincubated for 15 mins followed by NADPH addition and measured after 1 to 2 hrs by LC-MS/MS analysis. In kind it is ADME, Microsome. As to conditions: liver microsomes, time 75-135 min. Put shortly:
as §1

Data set [12] can be described thus: Metabolic stability in mouse liver microsomes assessed as parent compound remaining preincubated for 15 mins followed by NADPH addition and measured after 1 hr by LC-MS/MS analysis. In kind it is ADME, Microsome. As to conditions: time 75 min, read-out: Stability. The method, boiled down: as §1
Data set [13] in a line: Metabolic stability in mouse liver microsomes assessed as half-life preincubated for 15 mins followed by UDPGA addition and measured after 2 hrs by LC-MS/MS analysis.
Data set [14] in a line: Metabolic stability in human liver microsomes assessed as parent compound remaining preincubated for 15 mins followed by NADPH addition and measured after 2 hrs by LC-MS/MS analysis. It counts as ADME, Microsome. As to conditions: time 135 min, read-out: Stability. Put shortly: as §1
Data set [15] in a line: Metabolic stability in human liver microsomes assessed as parent compound remaining preincubated for 15 mins followed by UDPGA addition and measured after 2 hrs by LC-MS/MS analysis. In kind it is ADME, Microsome. As to conditions: time 135 min, read-out: Stability. Put shortly:
as §4

Data set [16] concerns HMEC. The data set is described as §3. It counts as toxicity, cell-based. As to conditions: human, hmec. Put shortly:
as §2

Data set [17] can be described thus: Metabolic stability in dog liver microsomes assessed as parent compound remaining preincubated for 15 mins followed by NADPH addition and measured after 1 to 2 hrs by LC-MS/MS analysis. It counts as ADME, Canis lupus familiaris, Microsome. As to conditions: time 75-135 min. Put shortly:
as §1

Data set [18] is described as follows: Cytotoxicity against human OMM-1 cells. In kind it is functional. Put shortly:
(§5)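 Human cancer lines (A375, MDA-MB-231, OMM-1, UPMM-2, CAPAN-2, HepG2, HT-29, HCT116) treated up to 30 μM. CC50 derived from concentration–response viability plots. Mean ± SEM, n ≥ 6. Two-tailed unpaired t test used between compounds.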

Data set [19] concerns A375 (human). Briefly: Inhibition of autophagy in human A375 cells expressing EGFP-LC3B assessed as accumulation of autophagosome after 24 hrs by Hoechst 33342 staining based fluorescent microscopy analysis. As to conditions: dose 1.25-5 µM.
The test system of data set [20] is Capan-2. Briefly: Cytotoxicity against human Capan-2 cells. In kind it is functional. The method, boiled down:
as §5

Data set [21] concerns MDA-MB-231. Briefly: Cytotoxicity against human MDA-MB-231 cells. It counts as functional. Put shortly: as §5
Data set [22] relates to A375 (human). Description: Inhibition of autophagy in human A375 cells expressing EGFP-LC3B assessed as increase in LC3-II protein level at 2.5 uM after 24 hrs by immunoblotting analysis. For orientation: Immunoblotting shows a protein as a band on a membrane.
For data set [23], the system named is HCT-116. Description: Cytotoxicity against human HCT-116 cells. It counts as functional. The method, boiled down:
as §5

Data set [24] deals with A-375. Briefly: Cytotoxicity against human A-375 cells. In kind it is functional. The method, boiled down: as §5
The nature of data set [25]: Inhibition of REV-ERBbeta (unknown origin) transcription expressed in HEK293 cells incubated for 24 hrs by gaussia luciferase based assay. In kind it is cell-based. As to conditions: Homo sapiens, HEK293, 24 h. Put shortly: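 HEK-293 cells cotransfected with REV-ERBβ and a luciferase reporter driven by two repeats of a REV-ERB response element (RevRE) consensus, then treated across a concentration range. Luciferase activity is expressed as fold of DMSO vehicle, mean ± SEM, n = 6, and EC50 is taken from the concentration-response curve. A parallel reporter carrying a mutated RevRE served as a specificity control.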

The subject of data set [26] is HT-29. Briefly: Cytotoxicity against human HT-29 cells. In kind it is functional. Put shortly: as §5
Data set [27] relates to HepG2. Briefly: Cytotoxicity against human HepG2 cells. In kind it is functional. Put shortly:
as §5

The nature of data set [28]: Cytotoxicity against human UPMM-2 cells. It counts as functional. The method, boiled down: as §5
Data set [29] in a line: Metabolic stability in human liver microsomes assessed as percent compound remaining preincubated for 15 mins followed by UDPGA addition and measured after 2 hrs by LC-MS/MS analysis.

≈ marks a conversion by molar mass, not a printed value. Calls of active or inactive are those of the source. No cut-off for these calls is given here.

The results in this text go back to ChEMBL document CHEMBL5344432, “Identification of a Dual Autophagy and REV-ERB Inhibitor with in Vivo Anticancer Efficacy” (J Med Chem, 2024).

Usually half-life stands for the time in which the quantity being followed falls by half. Broadly, the CC50 is the concentration giving 50% cytotoxicity. Read a low CC50 as harm at low concentration. As for `CN1CC2(CC(Cc3cccc(CNC4(c5ccc(F)cc5)CCCC4)c3)C2)C1`, the half-life in data set [1] is above 1 h; in data set [9] it was above 2 h; in data set [11], above 2 h. Also, the results for the remaining at 1 h in data set [2] and in data set [12] were 82% and 70%, respectively. Besides, the remaining at 2 h was 49% in [3], 66% in data set [14] and 95% in data set [15]. Moreover, the CC50 in [4] is 4.83 µM; in data set [5] it was above 30 µM. The Stability in [6] is on record as 64%. For the same compound, the t1/2 in [7] is 1.92 h; in [10], 0.883 h. The solubility kinetic at 24 h, 250 µM in [8] amounted to 232 µM (≈ 91.1 µg/mL). Besides, the t1/2 at 2 h in data set [13] was above 2 h.
Turning to `CN1CC2(CC(Cc3cccc(CNC4(c5ccc(F)c(F)c5)CCCC4)c3)C2)C1`, the results for the remaining at 1 h in data set [2] and in data set [12] were 84% and 56%, respectively. Also, the remaining at 2 h in data set [3] worked out at 32%; in data set [14], 65%. In addition, the results for the half-maximal cytotoxic concentration (CC50) in [4] and in [16] were 2.99 µM and 14.8 µM, respectively. In addition, the t1/2 in data set [7] was 1.25 h. Moreover, the solubility kinetic at 24 h, 250 µM in data set [8] was 226 µM (≈ 92.8 µg/mL). In addition, the half-life in data set [11] was above 2 h.
With `Fc1ccc(C2(NCc3cc(CC4CCNCC4)ccc3F)CCCC2)cc1`, the half-life was above 1 h in [1]; above 2 h in data set [7] (liver microsomes); above 2 h in data set [9]; above 1 h in data set [10] (liver microsomes); above 2 h in data set [11]. In addition, the remaining at 1 h in data set [2] stood at 75%; in data set [12], 82%. The remaining at 2 h in data set [3] turned out to be 74%; in [14], 54%; in data set [15] it was 95%. For the same compound, the 50% cytotoxic concentration (CC50) turned out to be 2.29 µM in data set [4] and 17.2 µM in data set [16]. The Stability in [6] is listed as 75%; in [17], 83%. Also, in data set [8], the solubility kinetic at 24 h, 250 µM came out at 245 µM (≈ 94.2 µg/mL). For the same compound, the t1/2 at 2 h in [13] is above 2 h.
As for `CN1CCC(Cc2cc(CNC3(c4ccc(F)cc4)CCCC3)ccc2Cl)CC1`, the remaining at 2 h in [3] is 29%. Besides, the half-maximal cytotoxic concentration (CC50) in data set [4] amounted to 2.34 µM; in data set [16], 15.4 µM. In data set [7], the t1/2 turned out to be 0.933 h. In addition, the solubility kinetic at 24 h, 250 µM in data set [8] came out at 216 µM (≈ 89.6 µg/mL). For the same compound, in [12], the remaining at 1 h amounted to 51%.
As a reminder, the EC50 is the concentration that produces a half-maximal response. In the case of `CN1CCC(Cc2cccc(CNC3(c4ccc(F)cc4)CCCC3)c2)CC1`, the values for the t1/2 in data set [1] (microsomes) and in data set [10] were 0.733 h and 0.933 h, respectively. For the same compound, the remaining at 1 h is 79% in data set [2] and 66% in data set [12]. Further, the remaining at 2 h in [3] was 39%; in data set [14], 50%; in data set [15] it was above 95%. Besides, the CC50 was 2.28 µM in [18]; 5.93 µM in [4]; above 30 µM in [5]; above 30 µM in data set [20]; 7.42 µM in data set [21]; 13.5 µM in data set [23]. Also, the CC50 in data set [24] is 5.67 µM; in [26], 18.9 µM; in data set [27], 2.8 µM; in data set [28], 1.91 µM. For the same compound, the inhibition result in [19] is “Dose-Dependent Effect”. For the same compound, the solubility kinetic at 24 h, 250 µM in data set [8] is 235 µM (≈ 89.4 µg/mL). Besides, the half-life in data set [9] and in data set [11] was above 2 h throughout. Besides, in data set [22], the inhibition result is “Active”. Besides, in [13], the t1/2 at 2 h is above 2 h. It took 3.78 µM to reach a half-maximal effect in data set [25] (EC50).
With `CN1CCC(Cc2cc(CNC3(c4ccc(F)cc4)CCCC3)c(F)cc2F)CC1`, the figures for the remaining at 1 h in data set [2] and in data set [12] were 76% and 58%, respectively. For the same compound, the remaining at 2 h in data set [3] turned out to be 34%; in data set [14] it was 52%; in data set [15] it was 95%. In addition, the percent compound remaining at 2 h in data set [29] turned out to be 95%. Besides, the CC50 in data set [4] was found to be 3.11 µM; in data set [16], 20.4 µM. The t1/2 in data set [7] stood at 1.33 h. In addition, the solubility kinetic at 24 h, 250 µM in [8] stood at 228 µM (≈ 95 µg/mL). Besides, the half-life in data set [9] and in data set [11] was above 2 h each time. Moreover, in data set [13], the t1/2 at 2 h was above 2 h.
